# Results reported in ChEMBL document CHEMBL1821722, “Design, synthesis and biological evaluation of novel desmuramyldipeptide analogs” (Eur J Med Chem, 2011).
# The source made the active and inactive calls. No cut-off for these calls is given here.
# Tests used:
# [1] = tested on: THP-1; experiment: Immunomodulatory effect in human THP1 cells assessed as increase in LPS-induced TNF-alpha release at 2 uM after 24 hrs by sandwich ELISA relative to LPS; format: functional
# In short: (§1)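 THP-1 cells at 10⁶ cells/ml in RPMI 1640 with 10% heat-inactivated FCS. Co-incubated 24 h with compound (0.2–200 µM) plus E. coli 0127:B8 LPS 1 ng/ml, DMSO vehicle ≤0.2% final. TNF-α in supernatant expressed as % of LPS-induced release, mean ± SD of 6 samples.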
# [2] = tested on: THP-1; experiment: Immunomodulatory effect in human THP1 cells assessed as increase in LPS-induced TNF-alpha release at 0.2 uM after 24 hrs by sandwich ELISA relative to LPS; format: functional; in short: as §1
# [3] = tested on: THP-1; experiment: Toxicity in human THP1 cells assessed TNF-alpha release at 20.2 uM after 3 to 24 hrs by sandwich ELISA; format: cell-based; conditions: thp-1, 20.2 µM
# In short: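 Time course in THP-1 cells, with release sampled at 3, 8 and 24 h. Cells co-incubated with test agent and 1 ng/ml LPS. Co-incubation was compared with preincubation.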
# [4] = tested on: PBMC; experiment: Cytotoxicity against human PBMC assessed as LDH release at 20.2 uM; format: cell-based
# [5] = tested on: THP-1; experiment: Immunomodulatory effect in human THP1 cells assessed as increase in LPS-induced TNF-alpha release at 200 uM after 24 hrs by sandwich ELISA relative to LPS; format: functional; in short: as §1
# [6] = tested on: THP-1; experiment: Immunomodulatory effect in human THP1 cells assessed as increase in LPS-induced TNF-alpha release at 20.2 uM after 24 hrs by sandwich ELISA relative to LPS; format: functional; in short: as §1
# [7] = tested on: THP-1; experiment: Immunomodulatory effect in human THP1 cells assessed as increase in LPS-induced TNF-alpha release after 24 hrs by sandwich ELISA relative to LPS; format: functional, cell-based; in short: as §1
# [8] = tested on: PBMC; experiment: Immunomodulatory effect in human PBMC cells assessed as increase in LPS-induced TNF-alpha release at 20.2 uM after 24 hrs by sandwich ELISA; format: functional, cell-based
# [9] = tested on: THP-1; experiment: Toxicity in human THP1 cells assessed TNF-alpha release at 20.2 uM after 24 hrs by sandwich ELISA; format: cell-based; conditions: thp-1, 24 h
# In short: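 THP-1 in supplemented RPMI 1640 co-incubated 24 h with 20.2 µM compound and 1 ng/ml LPS, DMSO ≤0.2%. TNF-α release expressed as % of the LPS-only response, mean ± SD of 6 samples, Mann-Whitney U test.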
# [10] = tested on: THP-1; experiment: Cytotoxicity against human THP1 cells assessed as LDH release at 20.2 uM; format: cell-based; conditions: thp-1, 20.2 µM
# In short: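 LDH leakage into the medium used as the cytotoxicity read-out, taken at the highest concentration tested.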
smiles,measurement,setting,value
CC(=O)N[C@H]1C(O)O[C@H](CO)[C@@H](O)[C@@H]1O[C@H](C)C(=O)N[C@@H](C)C(=O)N[C@H](CCC(=O)O)C(N)=O (stereo not given in full) [MURAMYL DIPEPTIDE],Activity,[1],171.8%
same,Activity,[2],108%
same,Activity,[3],Non-toxic
same,Activity,[4],Non-toxic
same,Activity,[5],306.8%
same,Activity,[6],187.4%
same,Activity,[7],Dose-dependent effect
same,Activity,[8],Active
same,Activity,[9],Non-toxic
same,Activity,[10],Non-toxic
